{"source": "ChEMBL document CHEMBL1828575", "about": "“Design, synthesis and antiproliferative activities of biarylolefins based on polyhydroxylated and carbohydrate scaffolds” (Eur J Med Chem, 2011)", "type_in_all_cases": "functional", "key": {"[1]": {"system": "IGROV-1", "assay": "Cytotoxicity against human IGROV1 cells assessed as cellular growth at 10 uM after 48 hrs by SRB assay", "how_it_was_run": "(§1)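 NCI60 single-dose screen of cells in RPMI 1640 with 5% FBS and 2 mM L-glutamine, preincubated 24 h at 37 °C, 5% CO₂. Cells were then exposed 48 h to compound added from DMSO stock. TCA-fixed, stained with 0.4% SRB in 1% acetic acid, dye solubilised in 10 mM Tris base and read at 515 nm. Growth is given as percent of untreated control.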"}, "[2]": {"system": "Malme-3M", "assay": "Cytotoxicity against human MALME-3M cells assessed as cellular growth at 10 uM after 48 hrs by SRB assay", "how_it_was_run": "(§2)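 NCI-60 panel lines grown in RPMI 1640 with 5% FBS and 2 mM L-glutamine. Plated at 5000–40,000 cells/well and preincubated 24 h at 37 °C, 5% CO₂, with time-zero plates fixed in TCA. Compounds, dissolved in DMSO and diluted in medium, were applied for 48 h. Cells were TCA-fixed (10% final for adherent, 16% for suspension) and stained with 0.4% SRB in 1% acetic acid. Dye was solubilised in 10 mM Tris base and read at 515 nm; growth was expressed as a percentage of untreated control.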"}, "[3]": {"system": "MCF7", "assay": "Cytotoxicity against human MCF7 cells assessed as cellular growth at 10 uM after 48 hrs by SRB assay", "how_it_was_run": "as §2"}, "[4]": {"system": "PC-3", "assay": "Cytotoxicity against human PC3 cells assessed as cellular growth at 10 uM after 48 hrs by SRB assay", "how_it_was_run": "as §2"}, "[5]": {"system": "MDA-MB-231", "assay": "Cytotoxicity against human MDA-MB-231 cells assessed as cellular growth at 10 uM after 48 hrs by SRB assay", "how_it_was_run": "as §2"}, "[6]": {"system": "NCI-H23", "assay": "Cytotoxicity against human NCI-H23 cells assessed as cellular growth at 10 uM after 48 hrs by SRB assay", "how_it_was_run": "as §2"}, "[7]": {"system": "HOP-62", "assay": "Cytotoxicity against human HOP62 cells assessed as cellular growth at 10 uM after 48 hrs by SRB assay", "how_it_was_run": "as §1"}, "[8]": {"system": "MDA-MB-435", "assay": "Cytotoxicity against human MDA-MB-435 cells assessed as cellular growth at 10 uM after 48 hrs by SRB assay", "how_it_was_run": "as §2"}, "[9]": {"system": "SK-MEL-2", "assay": "Cytotoxicity against human SK-MEL-2 cells assessed as cellular growth at 10 uM after 48 hrs by SRB assay", "how_it_was_run": "as §2"}, "[10]": {"system": "UACC-257", "assay": "Cytotoxicity against human UACC257 cells assessed as cellular growth at 10 uM after 48 hrs by SRB assay", "how_it_was_run": "as §2"}, "[11]": {"system": "ACHN", "assay": "Cytotoxicity against human ACHN cells assessed as cellular growth at 10 uM after 48 hrs by SRB assay", "how_it_was_run": "as §1"}, "[12]": {"system": "CAKI-1", "assay": "Cytotoxicity against human Caki1 cells assessed as cellular growth at 10 uM after 48 hrs by SRB assay", "how_it_was_run": "as §1"}, "[13]": {"system": "MDA-MB-435", "assay": "Antitumor activity against human MDA-MB-435 cells after 48 hrs by SRB assay", "settings": "MDA-MB-435, 48 h", "how_it_was_run": "(§3)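 NCI60 panel in RPMI 1640 with 5% FBS and 2 mM L-glutamine. Cells were plated at 5000–40,000/well by doubling time, held 24 h, then time-zero plates were TCA-fixed. Five concentrations (10-fold or half-log dilutions of DMSO stocks) were applied for 48 h at 37 °C, 5% CO2. Cells were fixed with cold TCA (10% final adherent, 16% suspension) and stained with 0.4% SRB. Bound dye was dissolved in 10 mM Tris and read at 515 nm. GI50, TGI and LC50 were calculated per line.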"}, "[14]": {"system": "RXF 393", "assay": "Antitumor activity against human RXF393 cells after 48 hrs by SRB assay", "settings": "RXF 393, 48 h", "how_it_was_run": "as §3"}, "[15]": {"system": "T47D", "assay": "Antitumor activity against human T47D cells after 48 hrs by SRB assay", "how_it_was_run": "(§4)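 NCI60 panel cells grown in RPMI 1640 with 5% FBS and 2 mM L-glutamine, plated at 5000–40,000 cells/well and preincubated 24 h at 37 °C, 5% CO₂. Compound was added from DMSO at five concentrations, 10-fold or 1/2 log dilutions, then incubated 48 h.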"}, "[16]": {"system": "PC-3", "assay": "Antitumor activity against human PC3 cells after 48 hrs by SRB assay", "settings": "PC-3, 48 h", "how_it_was_run": "as §3"}, "[17]": {"system": "UACC-62", "assay": "Antitumor activity against human UACC62 cells after 48 hrs by SRB assay", "settings": "UACC-62, 48 h", "how_it_was_run": "as §4"}, "[18]": {"system": "SW-620", "assay": "Antitumor activity against human SW620 cells after 48 hrs by SRB assay", "settings": "SW-620, 48 h", "how_it_was_run": "as §4"}, "[19]": {"system": "NCI-H23", "assay": "Antitumor activity against human NCI-H23 cells after 48 hrs by SRB assay", "settings": "NCI-H23, 48 h", "how_it_was_run": "as §3"}, "[20]": {"system": "EKVX", "assay": "Antitumor activity against human EKVX cells after 48 hrs by SRB assay", "how_it_was_run": "as §3"}, "[21]": {"system": "HCT-15", "assay": "Antiproliferative activity against human HCT15 cells after 48 hrs by SRB assay", "settings": "HCT-15, 48 h", "how_it_was_run": "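NCI60 screen: cells grown in RPMI 1640 with 5% FBS and 2 mM L-glutamine, plated at 5000–40,000 cells/well by doubling time, preincubated 24 h at 37 °C with 5% CO2. Compounds were diluted from DMSO stocks and given for 48 h, at five concentrations for dose response. A time-zero plate was TCA-fixed. Cells were TCA-fixed, stained with 0.4% SRB and read at 515 nm, with growth expressed relative to untreated controls.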"}, "[22]": {"settings": "read-out: LC50 (the source's name)"}, "[23]": {"settings": "read-out: pLC50 (the source's name) (converted)"}}}
{"compound": "COc1cc(/C(=C2\\O[C@@H]([C@H]3COC(C)(C)O3)[C@H]3OC(C)(C)O[C@@H]23)c2ccc3ccccc3c2)cc(OC)c1OC", "values": [{"measurement": "Activity", "setting": "[1]", "value": -21.44, "unit": "%"}, {"measurement": "Activity", "setting": "[2]", "value": -25.39, "unit": "%"}, {"measurement": "Activity", "setting": "[3]", "value": 22.8, "unit": "%"}, {"measurement": "Activity", "setting": "[4]", "value": 26.98, "unit": "%"}, {"measurement": "Activity", "setting": "[5]", "value": 13.6, "unit": "%"}, {"measurement": "Activity", "setting": "[6]", "value": 46.18, "unit": "%"}, {"measurement": "Activity", "setting": "[7]", "value": 47.96, "unit": "%"}, {"measurement": "Activity", "setting": "[8]", "value": 26.19, "unit": "%"}, {"measurement": "Activity", "setting": "[9]", "value": -49.67, "unit": "%"}, {"measurement": "Activity", "setting": "[10]", "value": 45.86, "unit": "%"}, {"measurement": "Activity", "setting": "[11]", "value": 0.86, "unit": "%"}, {"measurement": "Activity", "setting": "[12]", "value": 38.73, "unit": "%"}, {"measurement": "GI50", "setting": "[13]", "value": 3.61, "unit": "µM"}, {"measurement": "TGI", "setting": "[13]", "value": 17.5, "unit": "µM"}, {"measurement": "CC50", "setting": "[13]; [22]", "value": "> 100", "unit": "µM"}, {"measurement": "GI50", "setting": "[14]", "value": 2.54, "unit": "µM"}, {"measurement": "TGI", "setting": "[14]", "value": 5.99, "unit": "µM"}, {"measurement": "CC50", "setting": "[14]; [22]", "value": 32.6, "unit": "µM"}, {"measurement": "GI50", "setting": "[15]; read-out: GI50", "value": 3.45, "unit": "µM"}, {"measurement": "CC50", "setting": "[15]; [22]", "value": "> 100", "unit": "µM"}, {"measurement": "TGI", "setting": "[15]; read-out: TGI", "value": 40.6, "unit": "µM"}, {"measurement": "GI50", "setting": "[15]; read-out: pGI50 (converted)", "value": 3.47, "unit": "µM"}, {"measurement": "CC50", "setting": "[15]; [23]", "value": "> 100", "unit": "µM"}, {"measurement": "TGI", "setting": "[15]; read-out: pTGI (converted)", "value": 40.7, "unit": "µM"}, {"measurement": "GI50", "setting": "[16]; read-out: GI50", "value": 5.71, "unit": "µM"}, {"measurement": "CC50", "setting": "[16]; [22]", "value": "> 100", "unit": "µM"}, {"measurement": "TGI", "setting": "[16]; read-out: TGI", "value": "> 100", "unit": "µM"}, {"measurement": "GI50", "setting": "[16]; read-out: pGI50 (converted)", "value": 5.75, "unit": "µM"}, {"measurement": "CC50", "setting": "[16]; [23]", "value": "> 100", "unit": "µM"}, {"measurement": "TGI", "setting": "[16]; read-out: pTGI", "value": "> 100", "unit": "µM"}, {"measurement": "GI50", "setting": "[17]; read-out: GI50", "value": 7.13, "unit": "µM"}, {"measurement": "CC50", "setting": "[17]; [22]", "value": "> 100", "unit": "µM"}, {"measurement": "TGI", "setting": "[17]; read-out: TGI", "value": 67.9, "unit": "µM"}, {"measurement": "GI50", "setting": "[17]; read-out: pGI50 (converted)", "value": 3.31, "unit": "µM"}, {"measurement": "CC50", "setting": "[17]; [23]", "value": "> 100", "unit": "µM"}, {"measurement": "TGI", "setting": "[17]; read-out: pTGI (converted)", "value": 67.6, "unit": "µM"}, {"measurement": "GI50", "setting": "[18]; read-out: GI50", "value": 4.31, "unit": "µM"}, {"measurement": "CC50", "setting": "[18]; [22]", "value": "> 100", "unit": "µM"}, {"measurement": "TGI", "setting": "[18]; read-out: TGI", "value": "> 100", "unit": "µM"}, {"measurement": "GI50", "setting": "[18]; read-out: pGI50 (converted)", "value": 4.27, "unit": "µM"}, {"measurement": "CC50", "setting": "[18]; [23]", "value": "> 100", "unit": "µM"}, {"measurement": "TGI", "setting": "[18]; read-out: pTGI", "value": "> 100", "unit": "µM"}, {"measurement": "GI50", "setting": "[19]; read-out: GI50", "value": 5.43, "unit": "µM"}, {"measurement": "CC50", "setting": "[19]; [22]", "value": "> 100", "unit": "µM"}, {"measurement": "TGI", "setting": "[19]; read-out: TGI", "value": "> 100", "unit": "µM"}, {"measurement": "GI50", "setting": "[19]; read-out: pGI50 (converted)", "value": 5.37, "unit": "µM"}, {"measurement": "CC50", "setting": "[19]; [23]", "value": "> 100", "unit": "µM"}, {"measurement": "TGI", "setting": "[19]; read-out: pTGI (converted)", "value": "> 100", "unit": "µM"}, {"measurement": "GI50", "setting": "[20]; read-out: GI50", "value": 5.59, "unit": "µM"}, {"measurement": "CC50", "setting": "[20]; [22]", "value": "> 100", "unit": "µM"}, {"measurement": "TGI", "setting": "[20]; read-out: TGI", "value": "> 100", "unit": "µM"}, {"measurement": "GI50", "setting": "[20]; read-out: pGI50 (converted)", "value": 5.62, "unit": "µM"}, {"measurement": "CC50", "setting": "[20]; [23]", "value": "> 100", "unit": "µM"}, {"measurement": "TGI", "setting": "[20]; read-out: pTGI", "value": "> 100", "unit": "µM"}, {"measurement": "CC50", "setting": "[21]; [22]", "value": "> 100", "unit": "µM"}, {"measurement": "CC50", "setting": "[21]; [23]", "value": "> 100", "unit": "µM"}]}
